Screens from PubChem.
b-catenin transl – modulators of beta-catenin nuclear translocation. nuclear translocation activity, % at 5 µM. 190,000 compounds, 0.3% hits. AID 1665. HeLa beta-catenin nuclear translocation, immunofluorescence imaging;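 active means nuclear translocation activity above 50% at 5 µM, with a well cell count of 50 or more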;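 further: per-cell ratio of nuclear to cytoplasmic median beta-catenin stain intensity; plate controls were DMSO negative control for no effect and GSK-3 inhibitor IX positive control for full effect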
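System: HeLa cells, endogenous beta-catenin; compound dosing: 5 µM primary single dose, 0.1% DMSO, 0.02–20 µM confirmation series; incubation: 24 h compound exposure at 37°C, 5% CO2; signal: beta-catenin immunofluorescence imaging with DAPI; evaluation: % activation, nuclear-to-cytoplasmic median beta-catenin signal ratio per cell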
WT yeast gro inh – growth inhibition of WT yeast, mitochondrial fusion screen. mitochondrial fusion phenotypic screen, WT strain. inhibition, % at 10 µM. 190,000 compounds, 2.1% hits; in the data active means inhibition above about 58%; tested in S. cerevisiae
Pf gametocyte – P. falciparum stage V gametocyte viability inhibition; inhibition, % at 10.9 µM; AID 743093; 150,000 compounds, 0.065% hits; P. falciparum stage V gametocytes, ATP luminescence, 24 h;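 active means inhibition above the mean plus 3 SD of compounds within the control limits, set per campaign, cut at about 38% in these data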;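 further: 0% = DMSO wells and 100% = medium only without gametocytes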
MT stabilize HCS – stabilizes microtubules in HeLa cells; 200,000 compounds, 0.83% hits; % tubulin-high responders, % at 10 µM; HeLa tubulin immunostaining HCS, 24 h; share of cells brighter than vehicle mean+2SD;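 active means plate Z-score above 3 for both tubulin-high and condensed-nucleus cell shares, with cell loss under 80%, at 10 µM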;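 further: anti alpha tubulin signal scored within the nucleus-defined area of each cell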
Cl transport mod – modulates chloride dependent transport by human KCC2; Q9H2X9; KCC2 cells, thallium flux FluoZin-2 fluorescence; B-score of Tl+ flux slope (higher = more flux/activation; lower = inhibition) at 10 µM; 190,000 compounds, 2.2% hits; AID 1456;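 active means thallium flux slope and its plate-corrected score both differing from the plate sample mean at a set confidence after two filtering rounds, in either direction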;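 further: slope of fluorescence scaled to starting intensity during 10 to 20 s after thallium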
Target sequence (Q9H2X9 whole entry, looked up): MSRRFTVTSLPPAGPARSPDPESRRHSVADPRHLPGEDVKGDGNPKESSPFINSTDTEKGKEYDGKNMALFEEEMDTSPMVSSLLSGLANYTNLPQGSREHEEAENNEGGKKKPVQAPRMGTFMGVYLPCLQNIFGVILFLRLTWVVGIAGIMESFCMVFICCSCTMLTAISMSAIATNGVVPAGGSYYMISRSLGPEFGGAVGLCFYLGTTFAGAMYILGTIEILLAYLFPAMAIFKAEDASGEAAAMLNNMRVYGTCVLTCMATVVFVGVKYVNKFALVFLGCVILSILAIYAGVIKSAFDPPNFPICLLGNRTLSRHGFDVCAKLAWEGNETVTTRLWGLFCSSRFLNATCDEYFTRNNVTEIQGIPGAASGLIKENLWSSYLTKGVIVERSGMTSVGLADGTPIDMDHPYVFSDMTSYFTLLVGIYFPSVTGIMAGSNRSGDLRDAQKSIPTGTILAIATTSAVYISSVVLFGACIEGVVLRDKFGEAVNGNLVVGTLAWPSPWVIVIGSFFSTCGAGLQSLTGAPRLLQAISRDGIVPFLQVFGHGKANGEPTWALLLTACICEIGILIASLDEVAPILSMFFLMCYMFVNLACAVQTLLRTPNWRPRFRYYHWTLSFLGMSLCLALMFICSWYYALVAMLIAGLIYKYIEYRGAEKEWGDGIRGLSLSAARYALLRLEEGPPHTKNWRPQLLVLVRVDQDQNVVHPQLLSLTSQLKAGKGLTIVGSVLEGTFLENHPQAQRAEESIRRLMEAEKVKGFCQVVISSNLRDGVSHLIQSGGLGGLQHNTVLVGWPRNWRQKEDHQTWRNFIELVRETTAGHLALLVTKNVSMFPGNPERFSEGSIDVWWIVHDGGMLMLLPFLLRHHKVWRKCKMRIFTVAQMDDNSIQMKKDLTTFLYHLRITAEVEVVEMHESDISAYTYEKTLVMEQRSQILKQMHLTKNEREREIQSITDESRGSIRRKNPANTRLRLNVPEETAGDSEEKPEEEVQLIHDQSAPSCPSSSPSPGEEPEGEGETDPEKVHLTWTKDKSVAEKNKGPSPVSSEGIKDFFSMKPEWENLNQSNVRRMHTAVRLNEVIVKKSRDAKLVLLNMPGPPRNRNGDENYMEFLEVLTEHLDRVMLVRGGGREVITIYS
Active calls of the source: *. Rows were chosen to be rich in hits. Some 4% of all compounds tested hit in one or more screens of this group.

What do the screens show for `Nc1ccccc1Nc1cc(-c2ccccc2)nn1-c1cccc(Cl)c1`?
b-catenin transl: 1; WT yeast gro inh: 68*; Pf gametocyte: -4; MT stabilize HCS: 4; Cl transport mod: 0.46

Results for CCN(CC)S(=O)(=O)c1cccc(NC(=O)c2ccc(Br)cc2)c1 ?
b-catenin transl: 1; WT yeast gro inh: 70*; Pf gametocyte: 5; MT stabilize HCS: 3; Cl transport mod: -0.2

Results for Cc1ccc(NC(=S)c2nc3ccccc3[nH]2)c(C)c1 ?
b-catenin transl: -4; WT yeast gro inh: 30; MT stabilize HCS: 4; Cl transport mod: 65*

What do the screens show for `COc1ccc(N2CCc3c(C)nc(SC)nc32)cc1`?
b-catenin transl: -2; WT yeast gro inh: 17; Pf gametocyte: 5; MT stabilize HCS: 17*; Cl transport mod: -1.6

Results for COc1ccc(/C=C/C(=O)c2ccc(O)cc2)cc1COc1ccc(F)cc1 ?
b-catenin transl: -1; WT yeast gro inh: 90*; Pf gametocyte: -7; MT stabilize HCS: 3

How did CC1Cc2ccccc2N1C(=O)CSc1nnc(-c2ccc(S(=O)(=O)N3CCOCC3)cc2)n1C (stereo not given) do in these assays?
b-catenin transl: -2; WT yeast gro inh: -12; Pf gametocyte: 3; MT stabilize HCS: 2; Cl transport mod: 0.3

How did COc1cccc2sc(Nc3nnc(-c4cccs4)o3)nc12 do in these assays?
b-catenin transl: 2; WT yeast gro inh: 33; Pf gametocyte: 29; MT stabilize HCS: 2; Cl transport mod: 58*

How did CCOc1ccccc1NC(=O)CNS(=O)(=O)c1ccc2nc(C)sc2c1 do in these assays?
b-catenin transl: 0; WT yeast gro inh: 4; Pf gametocyte: 7; MT stabilize HCS: 4; Cl transport mod: 0.038

Results for Cc1cc(N/N=C/c2ccccc2Br)nc2ccccc12 ?
b-catenin transl: 3; WT yeast gro inh: 70*; Pf gametocyte: 3; MT stabilize HCS: 3; Cl transport mod: -0.19

Results for Cc1onc(-c2ccccc2Cl)c1C(=O)N1CCN(c2ccccc2)CC1 ?
b-catenin transl: 0; WT yeast gro inh: 10; MT stabilize HCS: 2

What do the screens show for `c1ccc(C(c2ccccc2)c2noc(CN3CCC(c4ccncc4)CC3)n2)cc1`?
b-catenin transl: -3; WT yeast gro inh: 23; Pf gametocyte: -12; MT stabilize HCS: 3; Cl transport mod: -0.25

How did Cc1ccc(C)c(NC(=O)c2cc(-c3ccccc3)nn2-c2ccccc2)c1 do in these assays?
b-catenin transl: 5; WT yeast gro inh: 74*; Pf gametocyte: -17; MT stabilize HCS: 1; Cl transport mod: 0.15

Results for Clc1ccc(-c2nc(N3CCCCC3)nc3ccccc23)cc1 ?
b-catenin transl: -2; WT yeast gro inh: 59*; MT stabilize HCS: 4; Cl transport mod: -0.16

What do the screens show for `C=CCNC(=O)COc1ccc(Br)cc1Cl`?
b-catenin transl: 2; WT yeast gro inh: 1; Pf gametocyte: 2; MT stabilize HCS: 3

What do the screens show for `COc1ccc(NC(=O)CSc2nc3ccccc3c3nc4ccccc4n23)cc1`?
b-catenin transl: 28; WT yeast gro inh: -12; Pf gametocyte: 2; MT stabilize HCS: 25*; Cl transport mod: -0.54

Results for O=C(O)/C=C/c1ccc2c(-c3ccccc3)onc2c1 ?
b-catenin transl: -1; WT yeast gro inh: 13; MT stabilize HCS: 4; Cl transport mod: -0.7

How did CC(C)(C)c1ccc(OC(=O)c2ccc3snnc3c2)cc1 do in these assays?
b-catenin transl: -1; WT yeast gro inh: -5; Pf gametocyte: -20; MT stabilize HCS: 3; Cl transport mod: 0.014

What do the screens show for `C=CCc1ccc(O)c(-c2ccc(O)c(CC=C)c2)c1`?
b-catenin transl: 2; WT yeast gro inh: 63*; MT stabilize HCS: 1; Cl transport mod: 0.33

How did O=C(O)CCC(=O)N1CCN(c2ncccn2)CC1 do in these assays?
b-catenin transl: 1; Pf gametocyte: 17; Cl transport mod: 0.39

Results for COC(=O)c1cccc(NS(=O)(=O)c2ccc(OC)c(OC)c2)c1C ?
b-catenin transl: -15; WT yeast gro inh: 3; Pf gametocyte: -18; MT stabilize HCS: 1

How did COc1ccccc1NC(=O)c1cnc(Nc2ccccc2OC)c2ccccc12 do in these assays?
b-catenin transl: 118*; WT yeast gro inh: 16; Pf gametocyte: -13; MT stabilize HCS: 35*; Cl transport mod: 0.77

What do the screens show for `Cc1[nH]c2ccccc2c1/C=C(\C#N)C(=O)NC(C)c1ccccc1` (stereo not given)?
b-catenin transl: 0; WT yeast gro inh: 85*; MT stabilize HCS: 2; Cl transport mod: 0.97

What do the screens show for `O=S(=O)(Nc1ccc(-c2csc(-c3ccccc3)n2)cc1)c1ccccc1`?
b-catenin transl: 2; WT yeast gro inh: 91*; Pf gametocyte: -30; MT stabilize HCS: 3; Cl transport mod: -0.32

What do the screens show for `OCC1(Cc2ccccc2)CCN(Cc2cnc(-c3ccc(Cl)cc3)nc2)CC1`?
b-catenin transl: 1; WT yeast gro inh: 27; Pf gametocyte: 42*; MT stabilize HCS: 1; Cl transport mod: 0.64

How did CC(C)(C)C(=O)/C=C/c1ccc(Oc2ccccc2)cc1 do in these assays?
b-catenin transl: -1; Cl transport mod: 0.95

Results for CNc1ncc(C(=O)c2ccc(Cl)c(Cl)c2)s1 ?
WT yeast gro inh: 19; Pf gametocyte: -11; MT stabilize HCS: 4; Cl transport mod: -0.81

Results for Cc1csc(N(C(=O)c2ccccc2F)c2ccccc2)n1 ?
b-catenin transl: -4; WT yeast gro inh: -12; Pf gametocyte: -15; MT stabilize HCS: 6; Cl transport mod: -0.53

How did CCC1=NN(C(=O)c2ccc(Cl)cc2)C(O)(c2ccc(C)cc2)C1 (stereo not given) do in these assays?
Pf gametocyte: 3

What do the screens show for `CCS(=O)(=O)c1ccc(O)c(NC(=O)NC2CCCCC2)c1`?
b-catenin transl: -1; Pf gametocyte: -2; Cl transport mod: -0.56

Results for COc1ccc(NCC(=O)N/N=C/c2ccc3c(c2)OCCO3)cc1 ?
WT yeast gro inh: -45; Pf gametocyte: -9; MT stabilize HCS: 2; Cl transport mod: -0.044

What do the screens show for `Cc1ccc(CSc2nnc(-c3cccs3)n2C)cc1`?
b-catenin transl: -2; WT yeast gro inh: -3; MT stabilize HCS: 5

What do the screens show for `CC(NC(=O)COC(=O)CCc1ccccc1)c1ccccc1` (stereo not given)?
WT yeast gro inh: -2; MT stabilize HCS: 2; Cl transport mod: -0.081

How did CCCCn1c(-c2sccc2C)n[nH]c1=S do in these assays?
b-catenin transl: -1; WT yeast gro inh: 1; Pf gametocyte: 16; MT stabilize HCS: 5

What do the screens show for `COc1ccccc1-c1cc(C(=O)Nc2cccnc2)no1`?
b-catenin transl: 70*; WT yeast gro inh: 2; Pf gametocyte: 3; MT stabilize HCS: 24*; Cl transport mod: -1.5

How did CCCCOc1ccccc1C1CC(=O)NC2=C1C(=O)CCC2 (stereo not given) do in these assays?
b-catenin transl: 109*; WT yeast gro inh: 12; Pf gametocyte: 8; MT stabilize HCS: 48*; Cl transport mod: 0.44

What do the screens show for `Cc1cc(-c2ccccc2)c2c(=O)[nH][nH]c2n1`?
b-catenin transl: 0; WT yeast gro inh: -15; Pf gametocyte: -16; MT stabilize HCS: 2; Cl transport mod: 0.68

How did CC(NC(=O)C(=O)N/N=C/c1ccccc1)c1ccccc1 (stereo not given) do in these assays?
b-catenin transl: -1; WT yeast gro inh: 4; Pf gametocyte: 2; MT stabilize HCS: 3
